According to ChEMBL document CHEMBL6127097, “Structure-Guided Discovery of cis-Hexahydro-pyrido-oxazinones as Reversible, Drug-like Monoacylglycerol Lipase Inhibitors” (J Med Chem, 2024):
One block for each compound: values may come before it. The source made the active and inactive calls. The calls are words filed in the database; no cut-off is given here.

Legend:
[1] = Octanol-water partition coefficient, logD of the compound at pH 7.4 incubated for 1.5 hrs by shake flask based LC-UV/MS analysis; type: physicochemical; details: pH 7.4, 1.5 h, 1.5 h
How it was run: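 CAMDIS shake-flask variant. 10 mM DMSO stock is diluted into 25 mM phosphate pH 7.4 over a 1-octanol-impregnated PVDF membrane and shaken 1.5 h at 21 °C, at two octanol/buffer ratios, in triplicate. Remaining aqueous concentration is read by LC/MS; logD comes from the difference with and without octanol.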

[2] = Effective permeability of compound at pH 7.4 at 20 uM incubated for 18 hrs by LCMS analysis; type: ADME; details: not told, read-out: Peff
How it was run: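 PAMPA passive permeability. Donor holds 20 µM sample in 50 mM phosphate-buffered saline pH 7.4, at most 5% DMSO, in triplicate. The lipid/oil/lipid trilayer-impregnated hydrophobic filter sandwich is left unshaken 18 h at 21 °C. Reference, donor and acceptor solutions are analysed by LCMS to give P_eff.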

[3] = Clearance in human microsomes; type: ADME, Microsome
[4] = Clearance in mouse microsomes; type: ADME, Microsome
[5] = Clearance in human hepatocytes assessed per 10 million cells; type: ADME, cell-based, Hepatocyte; details: read-out: CLH
[6] = Plasma protein binding in rat assessed as fraction unbound by equilibrium dialysis based LC-MS/MS method; type: ADME, cell-free
[7] = Half-life in Wistar rat at 10 mg/kg, ip […] by LC-MS/MS analysis; type: ADME, organism-based; details: in vivo
How it was run: (§1)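 Male Wistar rats, single dose. i.v. in NMP/0.9% NaCl 30:70; p.o. and i.p. in NMP/HPMC/diisooctyl sulfosuccinate 10:90; 3 per i.v./p.o. group, 6 i.p. K2EDTA plasma sampled 0.083–7 h, plus 24 h for i.v./p.o.; brain and CSF at 1, 2, 7 h (i.p. only). LC-MS/MS, noncompartmental analysis.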

[8] = Tmax in Wistar rat at 10 mg/kg, ip measured […] by LC-MS/MS analysis; type: ADME, organism-based; details: in vivo; how it was run: as §1
[9] = Bioavailability in Wistar rat at 10 mg/kg, ip measured upto 24 hrs by LC-MS/MS analysis; type: ADME, organism-based; details: in vivo
[10] = Ratio of drug concentration in Wistar rat CSF to plasma at 10 mg/kg, ip measured upto 7 hrs by LC-MS/MS analysis; type: ADME, organism-based; how it was run: as §1
[11] = Unbound brain to plasma partition coefficient of compound in Wistar rat at 10 mg/kg, ip measured upto 7 hrs by LC-MS/MS analysis; type: ADME, organism-based; details: read-out: K(p,uu,brain); how it was run: as §1
CYP3A4 = CYP3A4 (Homo sapiens, UniProt P08684); experiment: Inhibition of CYP3A4 (unknown origin) at 10 uM relative to control; type: ADME
CYP2C9 = CYP2C9 (Homo sapiens, UniProt P11712); experiment: Inhibition of CYP2C9 (unknown origin) at 10 uM relative to control; type: ADME
[12] = Average drug concentration in mouse plasma at 30 mg/kg, ip measured after 4 hrs; type: ADME, organism-based; details: in vivo
How it was run: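 Mice received 3, 10 or 30 mg/kg i.p. The compound was dissolved in DMSO/Tween 80 (1:1) and diluted with 8 parts saline (NaCl/DMSO/TW80 80/10/10). Plasma was taken 4 h after injection and average concentrations reported.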

[13] = Drug concentration in mouse CSF at 3 mg/kg, ip measured after 4 hrs; type: ADME, organism-based, Cerebrospinal fluid; details: read-out: Ct
[14] = Average drug concentration in mouse plasma at 30 mg/kg, ip measured after 8 hrs; type: ADME, organism-based; details: in vivo
How it was run: (§2)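 In a time course, mice were injected i.p. with 30 mg/kg in NaCl/DMSO/Tween 80 (80/10/10). Average plasma levels were determined at the stated time points over 24 h.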

[15] = Average drug concentration in mouse plasma at 30 mg/kg, ip measured after 16 hrs; type: ADME, organism-based; details: in vivo; how it was run: as §2
[16] = Drug concentration in mouse CSF at 30 mg/kg, ip measured after 8 hrs; type: ADME, organism-based, Cerebrospinal fluid; details: read-out: Ct
[17] = Drug concentration in mouse CSF at 30 mg/kg, ip measured after 16 hrs; type: ADME, organism-based, Cerebrospinal fluid; details: read-out: Ct
[18] = Brain-polar-lipids/water distribution coefficient, LIMBA logD brain of the compound at pH 7.4 incubated for 8 hrs by LIMBA
[19] = target: T1, Monoglyceride lipase (Homo sapiens) (UniProt Q99685); experiment: Binding affinity to human MAGL assessed as association rate constant by SPR analysis
T1 sequence (whole entry): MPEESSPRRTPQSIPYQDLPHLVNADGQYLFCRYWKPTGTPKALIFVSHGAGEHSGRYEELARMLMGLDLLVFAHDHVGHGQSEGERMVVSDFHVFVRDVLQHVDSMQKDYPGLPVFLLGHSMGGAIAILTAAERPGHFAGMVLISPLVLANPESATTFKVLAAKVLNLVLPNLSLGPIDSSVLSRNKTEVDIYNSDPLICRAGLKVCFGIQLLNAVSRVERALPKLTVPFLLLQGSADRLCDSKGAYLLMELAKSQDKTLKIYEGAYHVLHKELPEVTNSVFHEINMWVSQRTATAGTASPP
How it was run: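 Human or rat MAGL was immobilized by amine coupling without ethanolamine quenching. Runs were done at 18 °C in 10 mM HEPES, 150 mM NaCl, 0.05% P20, 50 µM EDTA, pH 7.4, with 1% DMSO. Single-cycle kinetics used five concentrations, top 1 µM in 2-fold steps, at 30 µL/min, giving kon, koff and Kd.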

LLC-PK1 = experiment: Substrate activity at mouse P-gp expressed in LLC-PK1 cells assessed as efflux ratio incubated for 3 hrs; type: cell-based
How it was run: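 LLC-PK1 porcine kidney cells transfected with human or mouse P-gp, grown as polarized monolayers on filter plates. Compound is dosed apically or basolaterally and transport followed 3 h at 37 °C. Efflux ratio comes from unidirectional Papp; 1 µM zosuquidar defines permeability without P-gp.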

Mus musculus [20] = experiment: Upregulation of brain 2-AG level in ip dosed mouse measured after 4 hrs; type: functional, organism-based; details: dose 3-30 mg/kg
How it was run: (§3)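 Mice dosed i.p. in NaCl/DMSO/TW80 (80/10/10): 3, 10 or 30 mg/kg with sacrifice at 4 h, or 30 mg/kg over a 24 h time course. Brain extract 2-AG and AA were measured by LC/MS.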

Mus musculus [21] = experiment: Upregulation of brain 2-AG level in mouse at 30 mg/kg, ip measured after 2 hrs; type: functional, organism-based; how it was run: as §3

Chain of CYP2C9 (P11712 whole entry): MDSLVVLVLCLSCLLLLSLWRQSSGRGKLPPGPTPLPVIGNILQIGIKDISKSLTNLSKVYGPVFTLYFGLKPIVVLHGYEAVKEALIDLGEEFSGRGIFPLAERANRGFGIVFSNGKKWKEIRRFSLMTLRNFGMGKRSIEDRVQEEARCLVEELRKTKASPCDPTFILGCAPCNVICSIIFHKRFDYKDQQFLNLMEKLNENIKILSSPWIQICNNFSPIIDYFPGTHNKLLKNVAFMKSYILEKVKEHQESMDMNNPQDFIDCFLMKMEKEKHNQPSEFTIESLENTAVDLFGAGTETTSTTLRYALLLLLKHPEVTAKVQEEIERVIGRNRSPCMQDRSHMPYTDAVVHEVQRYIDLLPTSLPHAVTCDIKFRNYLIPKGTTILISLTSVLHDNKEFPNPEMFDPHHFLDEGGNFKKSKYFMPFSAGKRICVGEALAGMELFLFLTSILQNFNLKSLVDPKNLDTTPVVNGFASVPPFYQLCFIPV
Chain of CYP3A4 (P08684 whole entry): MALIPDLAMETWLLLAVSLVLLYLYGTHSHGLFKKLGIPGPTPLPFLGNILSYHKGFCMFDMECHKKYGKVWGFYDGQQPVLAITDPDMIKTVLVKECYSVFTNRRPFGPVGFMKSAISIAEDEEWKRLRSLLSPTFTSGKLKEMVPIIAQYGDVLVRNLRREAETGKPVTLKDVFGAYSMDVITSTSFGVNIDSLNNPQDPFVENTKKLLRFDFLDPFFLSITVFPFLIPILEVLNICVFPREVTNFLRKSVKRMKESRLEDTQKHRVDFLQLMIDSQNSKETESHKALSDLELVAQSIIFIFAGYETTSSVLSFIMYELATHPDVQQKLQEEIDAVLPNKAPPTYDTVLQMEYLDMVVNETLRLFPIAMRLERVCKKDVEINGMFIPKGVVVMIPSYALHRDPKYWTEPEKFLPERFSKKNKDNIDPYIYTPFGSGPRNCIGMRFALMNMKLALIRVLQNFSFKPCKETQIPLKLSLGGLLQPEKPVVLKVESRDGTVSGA

logD [1]: 3.3 | Papp at 18 h, 20 µM [2]: 12.8 ×10⁻⁶ cm/s | microsomal CLint [3]: < 10 µL/min/mg | microsomal CLint [4]: < 10 µL/min/mg | hepatocyte CLint [5]: 1.9 µL/min/1e6 cells | fraction unbound [6]: 0.032 | half-life [7]: 2.7 h | Tmax [8]: 0.25 h | bioavailability [9]: 111% | Kp at 7 h [10]: 0.017 | Kp uu at 7 h [11]: 0.53 | inhibition at 10 µM (CYP3A4): -195% | inhibition at 10 µM (CYP2C9): 3% | Cave [12]: 27765 nM | concentration at 4 h [13]: 31.2 nM | Cave [14]: 21089 nM | Cave [15]: 2955 nM | concentration at 8 h [16]: 346 nM | concentration at 16 h [17]: 48 nM | LIMBA logD brain at 8 h [18]: 1.8
SMILES: O=C1CO[C@H]2CCN(C(=O)N3CCC(Cc4ccc(C(F)(F)F)cc4)CC3)C[C@H]2N1 [listing 1 of 2 here]

K [19]: 2.5 10^5/M/s
SMILES: O=C1CO[C@H]2CCN(C(=O)N3CCC(Cc4ccc(C(F)(F)F)cc4)CC3)C[C@H]2N1 [listing 2 of 2 here]
Ratio (LLC-PK1): 4 | Activity (Mus musculus [20]): Dose-Dependent Effect | Activity (Mus musculus [21]): Active
